Results reported in ChEMBL document CHEMBL5360579, “Exploring the anticancer activity and the mechanism of action of pyrrolomycins F obtained by microwave-assisted total synthesis” (Eur J Med Chem, 2023).
The source made the active and inactive calls. The calls are words filed in the database; no cut-off is given here.

Key:
HCT-116 [1] = experiment: Induction of apoptosis in human HCT-116 cells assessed as nuclear fragmentation at 0.5 uM incubated for 48 hrs by Hoechst 33342 staining based analysis; format: functional, cell-based
How it was run: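 HCT116 on coverslips at 5×10^4 cells/well, treated 48 h at 0.5 µM after 24 h attachment. PBS-washed, stained 10 min with Hoechst 33342 (final 1 µg/ml). Nuclei inspected at once by fluorescence microscopy at 640X for chromatin condensation and nuclear fragmentation.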

MCF7 [2] = experiment: Induction of morphological changes in human MCF7 cells assessed as reduction in cell clumps at 1 uM incubated for 48 hrs by inverted phase-contrast microscopic analysis; format: functional, cell-based
TERT-RPE1 = experiment: Induction of morphological changes in hTERT-RPE1 cells at 5 uM incubated for 48 hrs by inverted phase-contrast microscopic analysis; format: toxicity, cell-based; conditions: human, tert-rpe1, 48 h
HCT-116 [3] = experiment: Induction of autophagy in human HCT-116 cells assessed as effect on Beclin-1 protein expression at 0.5 uM incubated for 48 hrs by Western blot analysis; format: functional, cell-based
HCT-116 [4] = experiment: Induction of autophagy in human HCT-116 cells assessed as downregulation of LC3B-I expression at 0.5 uM incubated for 48 hrs by Western blot analysis; format: functional, cell-based
MCF7 [5] = experiment: Cytotoxicity against human MCF7 cells assessed as inhibition of cell proliferation incubated for 48 hrs by MTT assay; format: functional, cell-based; conditions: MCF7, 48 h
How it was run: (§1)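 Cells kept in DMEM with 10% heat-inactivated FBS, penicillin/streptomycin, 37 °C, 5% CO2. Plated at 5×10^3 cells/well and left 24 h, then exposed 48 h to 80, 20, 5, 1.25, 0.31 and 0.078 µM (diluted from 5 mM DMSO stocks). MTT added for 2 h at 37 °C, formazan dissolved in DMSO, A570 read. Blank subtracted, viability taken relative to untreated cells. IC50 from a sigmoidal fit of % inhibition vs log concentration. Three experiments, each in triplicate.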

HCT-116 [6] = experiment: Inhibition of epithelial mesenchymal transition in human HCT-116 cells assessed as effect on vimentin protein expression at 0.5 uM incubated for 48 hrs by Western blot analysis; format: functional, cell-based
HCT-116 [7] = experiment: Induction of morphological changes in human HCT-116 cells assessed as increase in number of prominent vacuoles at 0.5 uM incubated for 48 hrs by inverted phase-contrast microscopic analysis; format: functional, cell-based
HCT-116 [8] = experiment: Induction of morphological changes in human HCT-116 cells assessed as reduction in cell clumps at 0.5 uM incubated for 48 hrs by inverted phase-contrast microscopic analysis; format: functional, cell-based
HCT-116 [9] = experiment: Induction of cell death in human HCT-116 cells assessed as effect on Bcl2 protein expression at 0.5 uM incubated for 48 hrs by Western blot analysis; format: functional, cell-based
HCT-116 [10] = experiment: Induction of morphological changes in human HCT-116 cells assessed as development of long elongations from filamentous protrusions resembling filopodia at 0.5 uM incubated for 48 hrs by inverted phase-contrast microscopic analysis; format: functional, cell-based
HCT-116 [11] = experiment: Inhibition of epithelial mesenchymal transition in human HCT-116 cells assessed as effect on E-cadherin protein expression at 0.5 uM incubated for 48 hrs by Western blot analysis; format: functional, cell-based
HCT-116 [12] = experiment: Induction of morphological changes in human HCT-116 cells assessed as leakage and perforation of cell membranes at 0.5 uM incubated for 48 hrs by scanning electron microscopic analysis; format: functional, cell-based
How it was run: (§2)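 HCT116 on coverslips, treated 48 h at 0.5 µM. Coverslips rinsed in PBS pH 7.4, fixed in 4% glutaraldehyde for 30 min at 4 °C, then imaged by scanning electron microscopy at 5000X and 20000X.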

MCF7 [13] = experiment: Induction of morphological changes in human MCF7 cells assessed as development of long elongations from filamentous protrusions resembling filopodia at 1 uM incubated for 48 hrs by inverted phase-contrast microscopic analysis; format: functional, cell-based
HCT-116 [14] = experiment: Induction of cell death in human HCT-116 cells assessed as appearance of acidic vesicular organelles by measuring bright punctate dots in cytoplasm at 0.5 uM incubated for 48 hrs by acridine orange and ethidium bromide staining based fluorescence microscopic analysis; format: functional
How it was run: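 HCT116 on coverslips (5×10^4 cells/well), 24 h attachment, then exposed 48 h to 0.5 µM. PBS-washed and stained a few minutes with a 1:1 mix of acridine orange (100 µg/mL) and ethidium bromide (100 µg/mL). Viewed at once by fluorescence microscopy at 640X, scoring green vs orange nuclei and punctate cytoplasmic staining.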

HCT-116 [15] = experiment: Induction of autophagy in human HCT-116 cells assessed as upregulation of LC3-II expression at 0.5 uM incubated for 48 hrs by Western blot analysis; format: functional, cell-based
HCT-116 [16] = experiment: Induction of autophagy in human HCT-116 cells assessed as effect on Atg-7 protein expression at 0.5 uM incubated for 48 hrs by Western blot analysis; format: functional, cell-based
HCT-116 [17] = experiment: Upregulation of cofilin protein expression in human HCT-116 cells at 0.5 uM incubated for 48 hrs by Western blot analysis; format: functional, cell-based
HCT-116 [18] = experiment: Cytotoxicity against human HCT-116 cells assessed as inhibition of cell proliferation incubated for 48 hrs by MTT assay; format: functional, cell-based; conditions: HCT-116, 48 h; how it was run: as §1
HCT-116 [19] = experiment: Induction of morphological changes in human HCT-116 cells assessed as appearance of long and thin filopodia at 0.5 uM incubated for 48 hrs by scanning electron microscopic analysis; format: functional, cell-based; how it was run: as §2
[20] = Selectivity index, ratio of IC50 for hTERT-RPE1 cells to IC50 for human HCT-116 cells; format: toxicity; conditions: hTERT-RPE1 cells versus HCT-116 cells, read-out: Ratio IC50
How it was run: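 Ratio of the hTERT-RPE-1 MTT IC50 to the IC50 in HCT116 or MCF-7. Each IC50 comes from a 48 h MTT assay (0.078–80 µM, sigmoidal fit), three experiments in triplicate.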

HCT-116 [21] = experiment: Induction of autophagy in human HCT-116 cells assessed as upregulation of Atg-7 protein expression at 0.5 uM incubated for 48 hrs by Western blot analysis; format: functional, cell-based
HCT-116 [22] = experiment: Induction of autophagy in human HCT-116 cells assessed as upregulation of Beclin-1 protein expression at 0.5 uM incubated for 48 hrs by Western blot analysis; format: functional, cell-based

With O=C(c1cc(Br)ccc1O)c1[nH]c(Cl)c(Br)c1Br the Activity (HCT-116 [1]) was “inactive”, the Activity (MCF7 [2]) was “Active” and the Activity (TERT-RPE1) was “Non-Toxic”. The Activity (HCT-116 [3]) was “Active”, the Activity (HCT-116 [4]) was “Active” and the IC50 (MCF7 [5]) was 650 nM. For the same compound, the inhibition (HCT-116 [6]) was “inactive”, the Activity (HCT-116 [7]) was “Active” and the Activity (HCT-116 [8]) was “Active”. The Activity (HCT-116 [9]) was “Active”, the Activity (HCT-116 [10]) was “Active” and the inhibition (HCT-116 [11]) was “inactive”. The Activity (HCT-116 [12]) was “Active”, the Activity (MCF7 [13]) was “Active” and the Activity (HCT-116 [14]) was “Active”. The Activity (HCT-116 [15]) was “Active”, the Activity (HCT-116 [16]) was “Active” and the Activity (HCT-116 [17]) was “Active”. For the same compound, the IC50 (HCT-116 [18]) was 410 nM, the Activity (HCT-116 [19]) was “Active” and the selectivity ratio [20] was about 100.
In the case of O=C(c1cc(Br)ccc1O)c1[nH]c(Br)c(Cl)c1Br, the Activity (HCT-116 [1]) is reported as “inactive”, the Activity (MCF7 [2]) is reported as “Active” and the Activity (TERT-RPE1) is reported as “Non-Toxic”. The Activity (HCT-116 [3]) was “Active”, the IC50 (MCF7 [5]) was 730 nM and the inhibition (HCT-116 [6]) was “inactive”. For the same compound, the Activity (HCT-116 [7]) was “Active”, the Activity (HCT-116 [8]) was “Active” and the Activity (HCT-116 [9]) was “Active”. The Activity (HCT-116 [10]) was “Active”, the inhibition (HCT-116 [11]) was “inactive” and the Activity (HCT-116 [12]) was “Active”. The Activity (MCF7 [13]) was “Active”, the Activity (HCT-116 [14]) was “Active” and the Activity (HCT-116 [16]) was “Active”. The Activity (HCT-116 [17]) was “Active”, the IC50 (HCT-116 [18]) was 490 nM and the Activity (HCT-116 [19]) was “Active”. For the same compound, the selectivity ratio [20] was about 100.
In the case of O=C(c1cc(Br)cc(Br)c1O)c1[nH]c(Br)c(Br)c1Br, the Activity (HCT-116 [1]) is reported as “inactive”, the Activity (MCF7 [2]) is reported as “Active” and the Activity (TERT-RPE1) is reported as “Non-Toxic”. The IC50 (MCF7 [5]) was 1200 nM, the inhibition (HCT-116 [6]) was “inactive” and the Activity (HCT-116 [21]) was “Active”. For the same compound, the Activity (HCT-116 [7]) was “Active”, the Activity (HCT-116 [8]) was “Active” and the Activity (HCT-116 [9]) was “Active”. The Activity (HCT-116 [10]) was “Active”, the inhibition (HCT-116 [11]) was “inactive” and the Activity (HCT-116 [22]) was “Active”. For the same compound, the Activity (HCT-116 [12]) was “Active”, the Activity (MCF7 [13]) was “Active” and the Activity (HCT-116 [14]) was “Active”. The Activity (HCT-116 [17]) was “Active”, the IC50 (HCT-116 [18]) was 1300 nM and the Activity (HCT-116 [19]) was “Active”.
In the case of O=C(c1cc(Br)ccc1O)c1[nH]c(Br)c(Br)c1Br, the Activity (HCT-116 [1]) is reported as “inactive”, the Activity (MCF7 [2]) is reported as “Active” and the Activity (TERT-RPE1) is reported as “Non-Toxic”. The Activity (HCT-116 [3]) was “Active”, the IC50 (MCF7 [5]) was 610 nM and the inhibition (HCT-116 [6]) was “inactive”. For the same compound, the Activity (HCT-116 [7]) was “Active”, the Activity (HCT-116 [8]) was “Active” and the Activity (HCT-116 [9]) was “Active”. The Activity (HCT-116 [10]) was “Active”, the inhibition (HCT-116 [11]) was “inactive” and the Activity (HCT-116 [12]) was “Active”. The Activity (MCF7 [13]) was “Active”, the Activity (HCT-116 [14]) was “Active” and the Activity (HCT-116 [16]) was “Active”. The Activity (HCT-116 [17]) was “Active”, the IC50 (HCT-116 [18]) was 350 nM and the Activity (HCT-116 [19]) was “Active”. The selectivity ratio [20] was about 100.
In the case of O=C(c1cc(Br)ccc1O)c1[nH]c(Cl)c(Cl)c1Br, the Activity (HCT-116 [1]) is reported as “inactive”, the Activity (MCF7 [2]) is reported as “Active” and the Activity (TERT-RPE1) is reported as “Non-Toxic”. For the same compound, the Activity (HCT-116 [3]) was “Active”, the Activity (HCT-116 [4]) was “Active” and the IC50 (MCF7 [5]) was 1210 nM. For the same compound, the inhibition (HCT-116 [6]) was “inactive”, the Activity (HCT-116 [7]) was “Active” and the Activity (HCT-116 [8]) was “Active”. The Activity (HCT-116 [9]) was “Active”, the Activity (HCT-116 [10]) was “Active” and the inhibition (HCT-116 [11]) was “inactive”. The Activity (HCT-116 [12]) was “Active”, the Activity (MCF7 [13]) was “Active” and the Activity (HCT-116 [14]) was “Active”. The Activity (HCT-116 [15]) was “Active”, the Activity (HCT-116 [16]) was “Active” and the Activity (HCT-116 [17]) was “Active”. For the same compound, the IC50 (HCT-116 [18]) was 880 nM, the Activity (HCT-116 [19]) was “Active” and the selectivity ratio [20] was about 100.
